Converted amounts (≈) assume the structure as drawn.
What was measured:
MDCK [1] = assay: In vitro antiviral activity against influenza virus (type A0/PR/8/34) in Madin-Darby canine kidney (MDCK) host cell cultures; assay type: functional, Canis lupus familiaris
MDCK [2] = assay: Minimum concentration (ug/mL) for in vitro antiviral activity against influenza virus (type A0/PR/8/34) in Madin-Darby canine kidney (MDCK) host cell cultures; assay type: functional, Canis lupus familiaris
Method in brief: (§1)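 MDCK host cell cultures infected with influenza A0/PR/8/34, scored for inhibition of virus-induced cytopathogenic effect (CPE). ID50 is the minimum drug concentration (μg/mL) that cut CPE by 50%, from semilog regression curve fitting. MTC is the minimum concentration (μg/mL) at which any cytotoxicity was seen. Therapeutic index is MTC divided by ID50.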

MDCK [3] = assay: In vitro antiviral activity against influenza virus (type A0/PR/8/34) in Madin-Darby canine kidney (MDCK) host cell cultures (MTC/ID50); assay type: functional, Canis lupus familiaris; method in brief: as §1
MDCK [4] = assay: In vitro minimum drug concentration that inhibited the influenza virus-induced cytopathogenic effects by 50% in Madin-Darby canine kidney (MDCK) host cell cultures; assay type: functional; conditions: Canis lupus familiaris, read-out: ID50 (the source's name); method in brief: as §1
P388 [5] = assay: In vitro inhibition against P-388 mouse leukemia cells using growth inhibition assay at the concentration of 25 ug/mL; assay type: functional
Method in brief: (§2)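 P-388 mouse leukemia cells in culture, by the National Cancer Institute protocol. Tested at 6.25-100 μg/mL and reported as percent growth inhibition. Carbocyclic adenosine is the positive control.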

Vero [6] = assay: (§3) In vitro antiviral activity against herpes simplex virus type 1 (E-377 strain) in Vero host cell cultures; assay type: functional; conditions: Chlorocebus sabaeus, read-out: ID50 (the source's name)
Method in brief: (§4)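 CPE inhibition assay with HSV-1 strain E-377 replicating in Vero cells. ID50 is the minimum concentration (μg/mL) inhibiting CPE by 50%, from regression with semilog curve fitting. MTC is the minimum concentration (μg/mL) giving any cytotoxicity. TI is MTC divided by ID50.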

MRC5 [7] = assay: Effect of compound on yields of human cytomegalovirus (HCMV) in MRC5 (human diploid embryonic lung cells)cell monolayer cultures at the concentration of 100 uM; assay type: functional
Method in brief: (§5)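 Virus yield reduction assay with HCMV strain Ad169, passaged, titrated and assayed in MRC5 human diploid embryonic lung cells. Virus yields are read as PFU. Includes a virus control and a DHPG positive control.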

MRC5 [8] = assay: Effect of compound on yields of human cytomegalovirus (HCMV) in MRC5 (human diploid embryonic lung cells)cell monolayer cultures at the concentration of 32 uM; assay type: functional; method in brief: as §5
MRC5 [9] = assay: Cytotoxicity against MRC5 (human diploid embryonic lung cells)cell monolayer cultures at the concentration of 32 uM; assay type: functional
MRC5 [10] = assay: Cytotoxicity against MRC5 (human diploid embryonic lung cells) cell monolayer cultures by using MTT [3-(4,5-Dimethylthiazol-2-yl)-2,5-diphenyltetrazolium bromide]assay at the concentration of 1000 uM; assay type: functional
Method in brief: (§6)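 MRC5 human diploid embryonic lung cell monolayers. Cytotoxicity is quantified by host-cell mitochondrial reduction of MTT to MTT formazan. It was run alongside the HCMV yield reduction assay.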

MRC5 [11] = assay: Effect of compound on yields of human cytomegalovirus (HCMV) in MRC5 (human diploid embryonic lung cells)cell monolayer cultures at the concentration of 0 uM; assay type: functional; method in brief: as §5
MRC5 [12] = assay: Effect of compound on yields of human cytomegalovirus (HCMV) in MRC5 (human diploid embryonic lung cells)cell monolayer cultures at the concentration of 10 uM; assay type: functional; method in brief: as §5
MRC5 [13] = assay: Effect of compound on yields of human cytomegalovirus (HCMV) in MRC5 (human diploid embryonic lung cells)cell monolayer cultures at the concentration of 320 uM; assay type: functional; method in brief: as §5
MRC5 [14] = assay: Cytotoxicity against MRC5 (human diploid embryonic lung cells)cell monolayer cultures by using MTT [3-(4,5-Dimethylthiazol-2-yl)-2,5-diphenyltetrazolium bromide]assay at the concentration of 100 uM; assay type: functional; method in brief: as §6
P388 [15] = assay: In vitro inhibition against P-388 mouse leukemia cells using growth inhibition assay at the concentration of 50 ug/mL; assay type: functional; method in brief: as §2
MRC5 [16] = assay: Cytotoxicity against MRC5 (human diploid embryonic lung cells) cell monolayer cultures at the concentration of 320 uM; Slightly toxic; assay type: functional, cell-based
Vero [17] = assay: Minimum concentration (ug/mL) for in vitro antiviral activity against herpes simplex virus type 1 (E-377 strain) in Vero host cell cultures; assay type: functional, Chlorocebus sabaeus; method in brief: as §4
MRC5 [18] = assay: Cytotoxicity against MRC5 (human diploid embryonic lung cells)cell monolayer cultures at the concentration of 1000 uM; Slightly toxic; assay type: functional, cell-based
P388 [19] = assay: In vitro inhibition against P-388 mouse leukemia cells using growth inhibition assay at the concentration of 100 ug/mL; assay type: functional; method in brief: as §2
P388 [20] = assay: In vitro inhibition against P-388 mouse leukemia cells using growth inhibition assay at the concentration of 6.25 ug/mL; assay type: functional; method in brief: as §2
Vero [21] = assay: as §3; assay type: functional, Chlorocebus sabaeus
Method in brief: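 CPE-inhibition assay: HSV-1 strain E-377 replicating in African green monkey kidney (Vero) cells. ID50 is the minimum drug concentration (μg/mL) giving 50% CPE inhibition, taken from semilog regression curve fitting. Cytotoxicity was scored as the minimum concentration (μg/mL) showing any toxicity (MTC). TI = MTC/ID50.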

MRC5 [22] = assay: Effect of compound on yields of human cytomegalovirus (HCMV) in MRC5 (human diploid embryonic lung cells)cell monolayer cultures at the concentration of 3.2 uM; assay type: functional; method in brief: as §5
Vero [23] = assay: as §3; assay type: functional, Chlorocebus sabaeus; method in brief: as §4; remark: listed apart in the source
P388 [24] = assay: In vitro inhibition against P-388 mouse leukemia cells using growth inhibition assay at the concentration of 12.5 ug/mL; assay type: functional; method in brief: as §2
MRC5 [25] = assay: Cytotoxicity against MRC5 (human diploid embryonic lung cells)cell monolayer cultures at the concentration of 100 uM; assay type: functional
MRC5 [26] = assay: Cytotoxicity against MRC5 (human diploid embryonic lung cells)cell monolayer cultures by using MTT [3-(4,5-Dimethylthiazol-2-yl)-2,5-diphenyltetrazolium bromide]assay at the concentration of 32 uM; assay type: functional; method in brief: as §6
MRC5 [27] = assay: Effect of compound treatment on yields of human cytomegalovirus (HCMV) in MRC5 (human diploid embryonic lung cells)cell monolayer cultures at the concentration of 1000 uM; assay type: functional; method in brief: as §5
MRC5 [28] = assay: Cytotoxicity against MRC5 (human diploid embryonic lung cells) cell monolayer cultures by using MTT [3-(4,5-Dimethylthiazol-2-yl)-2,5-diphenyltetrazolium bromide]assay at the concentration of 320 uM; assay type: functional; method in brief: as §6
Vero [29] = assay: In vitro antiviral activity against herpes simplex virus type 1 (E-377 strain) in Vero host cell cultures (MTC/ID50); assay type: functional, Chlorocebus sabaeus; method in brief: as §4
Vero [30] = assay: In vitro minimum drug concentration that inhibited herpes simplex virus type 1 (E-377 strain)-induced cytopathogenic effects by 50% in vero cell cultures; assay type: functional; conditions: Chlorocebus sabaeus, read-out: ID50 (the source's name); method in brief: as §4
MRC5 [31] = assay: Effect of compound treatment on yields of human cytomegalovirus (HCMV) in MRC5 (human diploid embryonic lung cells) monolayer cultures at the concentration of 32 uM; assay type: functional; method in brief: as §5
Vero [32] = assay: In vitro minimum drug concentration that inhibited herpes simplex virus type 1 (E-377 strain) virus-induced cytopathogenic effects by 50% in vero cells; assay type: functional; conditions: Chlorocebus sabaeus, read-out: ID50 (the source's name); method in brief: as §4

SMILES: NC(=O)c1ncn([C@@H]2O[C@H](CO)[C@@H](O)[C@H]2O)n1 [RIBAVIRIN]
- Virus rating (MDCK [1]): 3.4
- MTC (MDCK [2]): 32 µg/mL
- Therapeutic index (MDCK [3]): 10.3
- IC50 (MDCK [4]): 3.1 µg/mL (≈ 12.7 µM)

SMILES: Nc1nc(O)c2ncn(C3CC(CO)C(O)C3O)c2n1 (centres undefined)
- inhibition at 25 µg/mL (P388 [5]): 42.1%
- IC50 (Vero [6]): 83.4 µg/mL (≈ 297 µM)
- HCMV yield (MRC5 [7]): 3.7 log10 pfu/mL
- HCMV yield reduction (MRC5 [7]): 1.7 log10 pfu/mL
- HCMV yield (MRC5 [8]): 4.2 log10 pfu/mL
- HCMV yield reduction (MRC5 [8]): 1.2 log10 pfu/mL
- Gross morphology (MRC5 [9]): 0
- Virus rating (MDCK [1]): 0
- Control (MRC5 [10]): 88%
- HCMV yield (MRC5 [11]): 5.4 log10 pfu/mL
- HCMV yield (MRC5 [12]): 4.8 log10 pfu/mL
- HCMV yield reduction (MRC5 [12]): 0.6 log10 pfu/mL
- HCMV yield (MRC5 [13]): 2.5 log10 pfu/mL
- HCMV yield reduction (MRC5 [13]): 2.9 log10 pfu/mL
- Control (MRC5 [14]): 97%
- inhibition at 50 µg/mL (P388 [15]): 58.4%
- Gross morphology (MRC5 [16]): Toxic
- MTC (Vero [17]): >299.3 µg/mL
- Gross morphology (MRC5 [18]): Toxic
- inhibition at 100 µg/mL (P388 [19]): 71.6%
- inhibition at 6.25 µg/mL (P388 [20]): 0%
- TI (Vero [21]): >3.6
- HCMV yield (MRC5 [22]): 4.9 log10 pfu/mL
- HCMV yield reduction (MRC5 [22]): 0.5 log10 pfu/mL
- Virus rating (Vero [23]): 2.1
- inhibition at 12.5 µg/mL (P388 [24]): 9.1%
- Gross morphology (MRC5 [25]): 0
- Control (MRC5 [26]): 103%
- HCMV yield (MRC5 [27]): < 0.6 log10 pfu/mL
- HCMV yield reduction (MRC5 [27]): > 4.8 log10 pfu/mL
- Control (MRC5 [28]): 93%

SMILES: Nc1nc(Cl)c2ncn(C3CC(CO)C(O)C3O)c2n1 (centres undefined)
- inhibition at 25 µg/mL (P388 [5]): 0%
- Virus rating (MDCK [1]): 0
- inhibition at 50 µg/mL (P388 [15]): 0%
- MTC (Vero [17]): 299.7 µg/mL
- inhibition at 100 µg/mL (P388 [19]): 2.8%
- inhibition at 6.25 µg/mL (P388 [20]): 0%
- Virus rating (Vero [23]): 0
- inhibition at 12.5 µg/mL (P388 [24]): 0%

SMILES: Nc1nc(N)c2ncn(C3CC(CO)C(O)C3O)c2n1 (centres undefined)
- inhibition at 25 µg/mL (P388 [5]): 0%
- Virus rating (MDCK [1]): 0
- Therapeutic index (Vero [29]): 1.4
- inhibition at 50 µg/mL (P388 [15]): 11.3%
- MTC (Vero [17]): 280.3 µg/mL
- IC50 (Vero [30]): 195 µg/mL (≈ 696 µM)
- inhibition at 100 µg/mL (P388 [19]): 42.3%
- inhibition at 6.25 µg/mL (P388 [20]): 0%
- Virus rating (Vero [23]): 0.6 VR
- inhibition at 12.5 µg/mL (P388 [24]): 0%

SMILES: Nc1nc(Cl)c2nnn(C3CC(CO)C(O)C3O)c2n1 (centres undefined)
- inhibition at 25 µg/mL (P388 [5]): 14.2%
- Virus rating (MDCK [1]): 0.3
- MTC (MDCK [2]): >256.3 µg/mL
- inhibition at 50 µg/mL (P388 [15]): 40.1%
- MTC (Vero [17]): 300.7 µg/mL
- inhibition at 100 µg/mL (P388 [19]): 99.1%
- inhibition at 6.25 µg/mL (P388 [20]): 0%
- Virus rating (Vero [23]): 0
- inhibition at 12.5 µg/mL (P388 [24]): 0%

SMILES: Nc1nc2c(ncn2COC(CO)CO)c(=O)[nH]1 [GANCICLOVIR]
- HCMV yield (MRC5 [31]): 2.4 log10 pfu/mL
- HCMV yield reduction (MRC5 [31]): 3 log10 pfu/mL

SMILES: Nc1nc(O)c2nnn(C3CC(CO)C(O)C3O)c2n1 (centres undefined)
- inhibition at 25 µg/mL (P388 [5]): 5%
- Virus rating (MDCK [1]): 0.2
- MTC (MDCK [2]): 95 µg/mL
- inhibition at 50 µg/mL (P388 [15]): 27.4%
- MTC (Vero [17]): 300.3 µg/mL
- inhibition at 100 µg/mL (P388 [19]): 63.9%
- inhibition at 6.25 µg/mL (P388 [20]): 0%
- Virus rating (Vero [23]): 0
- inhibition at 12.5 µg/mL (P388 [24]): 0%

SMILES: Nc1nc2c(ncn2COCCO)c(=O)[nH]1 [ACYCLOVIR]
- Therapeutic index (Vero [29]): >240.3
- MTC (Vero [17]): >255.2 µg/mL
- IC50 (Vero [32]): 0.9 µg/mL (≈ 4 µM)
- Virus rating (Vero [23]): 6.2

SMILES: Nc1ncnc2c1ncn2[C@@H]1C[C@H](CO)[C@@H](O)[C@H]1O [ARISTEROMYCIN]
- inhibition at 25 µg/mL (P388 [5]): 100%
- inhibition at 50 µg/mL (P388 [15]): 100%
- inhibition at 100 µg/mL (P388 [19]): 100%
- inhibition at 6.25 µg/mL (P388 [20]): 100%
- inhibition at 12.5 µg/mL (P388 [24]): 100%

SMILES: Nc1nc(N)c2nnn(C3CC(CO)C(O)C3O)c2n1 (centres undefined)
- inhibition at 25 µg/mL (P388 [5]): 12.2%
- Virus rating (MDCK [1]): 0
- inhibition at 50 µg/mL (P388 [15]): 31.5%
- MTC (Vero [17]): >294.8 µg/mL
- inhibition at 100 µg/mL (P388 [19]): 58.4%
- inhibition at 6.25 µg/mL (P388 [20]): 0%
- Virus rating (Vero [23]): 0
- inhibition at 12.5 µg/mL (P388 [24]): 0%

SMILES: Nc1ncnc2c1ncn2[C@@H]1O[C@H](CO)[C@@H](O)[C@@H]1O [VIDARABINE]
- IC50 (Vero [6]): 4.8 µg/mL (≈ 18 µM)
- Therapeutic index (Vero [29]): 5.6
- MTC (Vero [17]): 26.8 µg/mL
- Virus rating (Vero [23]): 2.4
